# What was measured:
# [1] = Selectivity ratio of IC50 for Vero cells to MIC for Mycobacterium tuberculosis H37Rv ATCC 27294; assay type: functional
# Summary of the method: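 SI is the ratio of the IC50 measured in VERO cells (72 h MTT) to the MIC against M. tuberculosis H37Rv (MABA, 90% fluorescence reduction). An SI of 10 or more counts as active at the second screening level.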
# Vero = test: Cytotoxicity against african green monkey Vero cells after 72 hrs by MTT assay; assay type: cell-based; conditions: Chlorocebus sabaeus
# Summary of the method: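 VERO cells were exposed to compound for 72 h. Viability was read from cellular conversion of MTT to formazan (CellTiter 96 non-radioactive proliferation assay), and the IC50 was determined.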
# [2] = system: Mycobacterium tuberculosis; test: Antituberculosis activity against Mycobacterium tuberculosis H37Rv ATCC 27294 after 4 days by microplate alamar blue assay; assay type: functional; conditions: H37Rv ATCC 27294, 96 h
# Summary of the method: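 M. tuberculosis H37Rv (ATCC 27294) in BACTEC 12B medium, tested by Microplate Alamar Blue Assay across a range of lower concentrations. MIC is the lowest concentration giving a 90% reduction in fluorescence versus controls. Rifampicin was the reference.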
# [3] = system: Mycobacterium tuberculosis; test: Antituberculosis activity against Mycobacterium tuberculosis H37Rv ATCC 27294; assay type: functional
Structure (SMILES),Selectivity ratio [1],IC50 (Vero) [µg/mL],MIC [2] [µg/mL],Activity [3]
Cc1c(C(=O)NCCc2ccccc2)[n+]([O-])c2cc(C(F)(F)F)ccc2[n+]1[O-],>26.019,> 30,1.15,>=90%
COc1ccc(CCNC(=O)c2c(C)[n+]([O-])c3ccccc3[n+]2[O-])cc1,>8.6605,> 30,3.46,>=90%
COc1ccc(CCNC(=O)c2c(C)[n+]([O-])c3ccc(F)cc3[n+]2[O-])cc1,>153.84,> 30,< 0.195,>=90%
COc1ccc(CCNC(=O)c2c(C)[n+]([O-])c3cc(F)c(F)cc3[n+]2[O-])cc1,>14.577,> 30,2.06,>=90%
Cc1c(C(=O)NCc2ccccc2)[n+]([O-])c2cc(F)c(F)cc2[n+]1[O-],10.64,18.4,1.73,>=90%
Cc1c(C(=O)NCCc2ccccc2)[n+]([O-])c2cc(Cl)c(Cl)cc2[n+]1[O-],>153.84,> 30,< 0.195,>=90%
Cc1c(C(=O)NCCc2ccccc2)[n+]([O-])c2cc(F)ccc2[n+]1[O-],>198.41,> 100,0.504,>=90%
COc1ccc2c(c1)[n+]([O-])c(C(=O)NCc1ccccc1)c(C)[n+]2[O-],–,–,12.3,>=90%
Cc1c(C(=O)NCc2ccccc2)[n+]([O-])c2cc(Cl)ccc2[n+]1[O-],>230.94,> 100,0.433,>=90%
Cc1ccc2c(c1)[n+]([O-])c(C(=O)NCc1ccccc1)c(C)[n+]2[O-],>23.77,> 100,4.21,>=90%
Cc1c(C(=O)NCCc2ccccc2)[n+]([O-])c2cc(F)c(F)cc2[n+]1[O-],>58.027,> 30,0.517,>=90%
COc1ccc(CCNC(=O)c2c(C)[n+]([O-])c3ccc(Cl)cc3[n+]2[O-])cc1,>153.84,> 30,< 0.195,>=90%
COc1ccc(CCNC(=O)c2c(C)[n+]([O-])c3cc(Cl)c(Cl)cc3[n+]2[O-])cc1,>66.079,> 30,0.454,>=90%
Cc1c(C(=O)NCc2ccccc2)[n+]([O-])c2cc(Cl)c(Cl)cc2[n+]1[O-],>500,> 100,< 0.2,>=90%
COc1ccc(CNC(=O)c2c(C)[n+]([O-])c3ccc(C(F)(F)F)cc3[n+]2[O-])cc1,>30.03,> 30,0.999,>=90%
Cc1c(C(=O)NCc2ccccc2)[n+]([O-])c2cc(C(F)(F)F)ccc2[n+]1[O-],>246.3,> 100,0.406,>=90%
COc1ccc(CNC(=O)c2c(C)[n+]([O-])c3ccccc3[n+]2[O-])cc1,>10.537,> 30,2.85,>=90%
COc1ccc(CNC(=O)c2c(C)[n+]([O-])c3ccc(C)cc3[n+]2[O-])cc1,>3.3696,> 30,8.9,>=90%
Cc1c(C(=O)NCc2ccccc2)[n+]([O-])c2cc(F)ccc2[n+]1[O-],>65.7,> 100,1.52,>=90%

Structure (SMILES),Selectivity ratio [1],IC50 (Vero) [µg/mL],MIC [2] [µg/mL],Activity [3]
COc1ccc(CNC(=O)c2c(C)[n+]([O-])c3cc(C)c(C)cc3[n+]2[O-])cc1,–,–,> 100,>=90%
Cc1c(C(=O)NCCc2ccccc2)[n+]([O-])c2ccccc2[n+]1[O-],>32.81,> 100,3.05,>=90%
Cc1ccc2c(c1)[n+]([O-])c(C(=O)NCCc1ccccc1)c(C)[n+]2[O-],>11.6,> 100,8.62,>=90%
Cc1cc2c(cc1C)[n+]([O-])c(C(=O)NCCc1ccccc1)c(C)[n+]2[O-],–,–,16.4,>=90%
COc1ccc2c(c1)[n+]([O-])c(C(=O)NCCc1ccccc1)c(C)[n+]2[O-],–,–,13.7,>=90%
Cc1c(C(=O)NCCc2ccccc2)[n+]([O-])c2cc(Cl)ccc2[n+]1[O-],>500,> 100,< 0.2,>=90%
COc1ccc(CCNC(=O)c2c(C)[n+]([O-])c3ccc(C(F)(F)F)cc3[n+]2[O-])cc1,>21.023,> 30,1.43,>=90%
COc1ccc(CNC(=O)c2c(C)[n+]([O-])c3ccc(OC)cc3[n+]2[O-])cc1,–,–,12,>=90%
COc1ccc(CCNC(=O)c2c(C)[n+]([O-])c3ccc(OC)cc3[n+]2[O-])cc1,–,–,16.9,>=90%
COc1ccc(CNC(=O)c2c(C)[n+]([O-])c3ccc(Cl)cc3[n+]2[O-])cc1,–,–,–,>=90%
Cc1c(C(=O)NCc2ccccc2)[n+]([O-])c2ccccc2[n+]1[O-],>38.372,> 100,2.61,>=90%
Cc1cc2c(cc1C)[n+]([O-])c(C(=O)NCc1ccccc1)c(C)[n+]2[O-],–,–,> 100,>=90%
COc1ccc(CCNC(=O)c2c(C)[n+]([O-])c3ccc(C)cc3[n+]2[O-])cc1,>3.389,> 30,8.85,>=90%
COc1ccc(CCNC(=O)c2c(C)[n+]([O-])c3cc(C)c(C)cc3[n+]2[O-])cc1,–,–,> 100,>=90%
COc1ccc(CNC(=O)c2c(C)[n+]([O-])c3cc(Cl)c(Cl)cc3[n+]2[O-])cc1,–,–,–,>=90%
COc1ccc(CNC(=O)c2c(C)[n+]([O-])c3ccc(F)cc3[n+]2[O-])cc1,>19.893,> 30,1.51,>=90%
COc1ccc(CNC(=O)c2c(C)[n+]([O-])c3cc(F)c(F)cc3[n+]2[O-])cc1,21.734,16.6,0.764,>=90%
CO[C@H]1/C=C/O[C@@]2(C)Oc3c(C)c(O)c4c(O)c(c(/C=N/N5CCN(C)CC5)c(O)c4c3C2=O)NC(=O)/C(C)=C\C=C\[C@H](C)[C@H](O)[C@@H](C)[C@@H](O)[C@@H](C)[C@H](OC(C)=O)[C@@H]1C [RIFAMPIN],>800,> 100,0.015,–

# From ChEMBL document CHEMBL1156982, “New 3-methylquinoxaline-2-carboxamide 1,4-di-N-oxide derivatives as anti-Mycobacterium tuberculosis agents” (Bioorg Med Chem, 2010)
